Results taken from ChEMBL document CHEMBL3526063, “Metabolism and pharmacokinetics of JM6 in mice: JM6 is not a prodrug for Ro-61-8048” (Drug Metab Dispos, 2012).

Columns and labels:
[1] = test system: Mus musculus; assay: Dose normalised Cmax in C57BL/6N mouse treated with JM6 (containing <0.4% Ro-61-8048) at 9.5 mg/kg, po and Ro-61-8048 at 0.05 mg/kg, po drugs administered via gavage by LC-MS/MS analysis; assay type: ADME, organism-based; conditions: in vivo, in the assay text read “0.5 mg/kg” for “0.05 mg/kg”
How it was run: (§1)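 Male C57BL/6N mice were dosed by oral gavage at 10 mL/kg with a fine suspension in 10% hydroxypropyl-β-cyclodextrin in 50 mM phosphate buffer, pH 7. Plasma was taken at non-serial time points (n=3 per time point), extracted with 0.1% formic acid in acetonitrile containing diclofenac as internal standard, and quantified by UPLC-MS/MS. Composite non-compartmental parameters came from mean concentrations; AUClast by linear trapezoid, kel from at least three terminal points.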

[2] = Apparent permeability from basolateral to apical side in MDCK2 cells at 10 uM after 1 hr by LC-MS/MS analysis; assay type: ADME, cell-based, Canis lupus familiaris, MDCK-II; conditions: dog
How it was run: (§2)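 MDCKII wild-type or MDR1 monolayers were grown 3 days on Transwells after seeding at 2×10^5 cells/well. Compound at 10 µM in HBSS with 25 mM HEPES, pH 7.4, was added apically or basolaterally in duplicate, with Lucifer Yellow as an integrity marker (wells above 100 nm/s rejected).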

[3] = test system: Mus musculus; assay: Dose normalised AUC in C57BL/6N mouse treated with JM6 (containing <0.4% Ro-61-8048) at 9 mg/kg, po and Ro-61-8048 at 1 mg/kg, po drugs administered via gavage by LC-MS/MS analysis; assay type: ADME, organism-based; conditions: in vivo; how it was run: as §1
[4] = Tmax in C57BL/6N mouse treated with JM6 (containing <0.4% Ro-61-8048) at 9.5 mg/kg, po and Ro-61-8048 at 0.05 mg/kg, po drugs administered via gavage by LC-MS/MS analysis; assay type: ADME, organism-based; conditions: in vivo, in the assay text read “0.5 mg/kg” for “0.05 mg/kg”
How it was run: (§3)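 Male C57BL/6N mice dosed by oral gavage (10 mL/kg) as fine suspensions in 10% hydroxypropyl-β-cyclodextrin in 50 mM phosphate buffer pH 7; dose formulations verified by LC-MS/MS. Plasma analysed by LC-MS/MS; composite non-compartmental parameters from mean concentrations (n=3 per time point), C0 set to zero. %F = dose-normalised po AUCinf over dose-normalised iv AUCinf, only within linear range.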

[5] = Half life in C57BL/6N mouse treated with JM6 (containing <0.4% Ro-61-8048) at 25 mg/kg, po and Ro-61-8048 at 0.05 mg/kg, po drugs administered via gavage by LC-MS/MS analysis; assay type: ADME, organism-based; conditions: in vivo; how it was run: as §1
[6] = Tmax in C57BL/6N mouse treated with JM6 (containing <0.4% Ro-61-8048) at 25 mg/kg, po and Ro-61-8048 at 0.05 mg/kg, po drugs administered via gavage by LC-MS/MS analysis; assay type: ADME, organism-based; conditions: in vivo; how it was run: as §3
[7] = Half life in C57BL/6N mouse treated with JM6 (containing <0.4% Ro-61-8048) at 9.5 mg/kg, po and Ro-61-8048 at 0.05 mg/kg, po drugs administered via gavage by LC-MS/MS analysis; assay type: ADME, organism-based; conditions: in vivo, in the assay text read “0.5 mg/kg” for “0.05 mg/kg”; how it was run: as §1
[8] = test system: Mus musculus; assay: Dose normalised AUC in C57BL/6N mouse treated with JM6 (containing <0.4% Ro-61-8048) at 9.5 mg/kg, po and Ro-61-8048 at 0.05 mg/kg, po drugs administered via gavage by LC-MS/MS analysis; assay type: ADME, organism-based; conditions: in vivo, in the assay text read “0.5 mg/kg” for “0.05 mg/kg”; how it was run: as §1
[9] = test system: MDR1; assay: Apparent permeability from apical to basolateral side in MDCK2-MDR1 cells at 10 uM after 1 hr by LC-MS/MS analysis; assay type: ADME, cell-based, Canis lupus familiaris, MDCK-II; conditions: dog, MDCK-MDR1; how it was run: as §2
[10] = test system: Mus musculus; assay: Dose normalised AUC in C57BL/6N mouse treated with JM6 (containing <0.4% Ro-61-8048) at 25 mg/kg, po and Ro-61-8048 at 0.05 mg/kg, po drugs administered via gavage by LC-MS/MS analysis; assay type: ADME, organism-based; conditions: in vivo; how it was run: as §1
[11] = AUClast in C57BL/6N mouse treated with JM6 (containing <0.4% Ro-61-8048) at 9 mg/kg, po and Ro-61-8048 at 1 mg/kg, po drugs administered via gavage by LC-MS/MS analysis; assay type: ADME, organism-based; set-up: dose 9 mg/kg, time 0 - last, route oral; conditions: plasma; how it was run: as §1
[12] = Metabolic stability in human plasma assessed as half life at 5 uM after 10 to 1440 mins by LC-MS/MS analysis; assay type: ADME, cell-free
[13] = Tmax in C57BL/6N mouse treated with JM6 (containing <0.4% Ro-61-8048) at 9 mg/kg, po and Ro-61-8048 at 1 mg/kg, po drugs administered via gavage by LC-MS/MS analysis; assay type: ADME, organism-based; conditions: in vivo; how it was run: as §3
[14] = test system: MDR1; assay: Apparent permeability from basolateral to apical side in MDCK2-MDR1 cells at 10 uM after 1 hr by LC-MS/MS analysis; assay type: ADME, cell-based, Canis lupus familiaris, MDCK-II; conditions: dog, MDCK-MDR1; how it was run: as §2
[15] = test system: Mus musculus; assay: Dose normalised Cmax in C57BL/6N mouse treated with JM6 (containing <0.4% Ro-61-8048) at 10 mg/kg, po and Ro-61-8048 at 0.05 mg/kg, po drugs administered via gavage by LC-MS/MS analysis; assay type: ADME, organism-based; conditions: in vivo; how it was run: as §1
[16] = Metabolic stability in rat plasma assessed as half life at 5 uM after 10 to 1440 mins by LC-MS/MS analysis; assay type: ADME, cell-free
[17] = molecular target: Kynurenine 3-monooxygenase (Rattus norvegicus, UniProt O88867); assay: Inhibition of Wistar rat KMO assessed as 3-hydroxykynurenine formation preincubated for 5 mins using 100 uM kynurenine as substrate by LC-MS/MS analysis
How it was run: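 Liver mitochondrial KMO preparation (mouse C57 BL/6J, rat Wistar, human) at 0.3 mg protein/mL in 100 mM potassium phosphate pH 7.4 with 200 µM NADPH, 0.4 U/mL G6PDH, 3 mM glucose 6-phosphate. Compound pre-incubated 5 min at 25°C, then 100 µM kynurenine added; 40 min (rodent) or 60 min (human). Stopped with TCA; 3-hydroxykynurenine by LC-MS/MS. IC50 from 8-point 3-fold dilutions (top 3 or 30 µM), triplicates, n≥2 runs.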

[18] = AUClast in C57BL/6N mouse treated with JM6 (containing <0.4% Ro-61-8048) at 50 mg/kg, po and Ro-61-8048 at 0.05 mg/kg, po drugs administered via gavage by LC-MS/MS analysis; assay type: ADME, organism-based; set-up: dose 50 mg/kg, time 0 - last, route oral; conditions: plasma; how it was run: as §1
[19] = test system: Mus musculus; assay: Dose normalised Cmax in C57BL/6N mouse treated with JM6 (containing <0.4% Ro-61-8048) at 25 mg/kg, po and Ro-61-8048 at 0.05 mg/kg, po drugs administered via gavage by LC-MS/MS analysis; assay type: ADME, organism-based; conditions: in vivo; how it was run: as §1
[20] = AUClast in C57BL/6N mouse treated with JM6 (containing <0.4% Ro-61-8048) at 25 mg/kg, po and Ro-61-8048 at 0.05 mg/kg, po drugs administered via gavage by LC-MS/MS analysis; assay type: ADME, organism-based; set-up: dose 25 mg/kg, route oral, time 0 - last; conditions: plasma; how it was run: as §1
[21] = Hepatic extraction ratio in mouse Hepatocyte at 1 uM after 10 to 90 mins by LC-MS/MS analysis; assay type: ADME, cell-based; conditions: hepatocytes, read-out: ERH

Chain of Kynurenine 3-monooxygenase (O88867 whole entry): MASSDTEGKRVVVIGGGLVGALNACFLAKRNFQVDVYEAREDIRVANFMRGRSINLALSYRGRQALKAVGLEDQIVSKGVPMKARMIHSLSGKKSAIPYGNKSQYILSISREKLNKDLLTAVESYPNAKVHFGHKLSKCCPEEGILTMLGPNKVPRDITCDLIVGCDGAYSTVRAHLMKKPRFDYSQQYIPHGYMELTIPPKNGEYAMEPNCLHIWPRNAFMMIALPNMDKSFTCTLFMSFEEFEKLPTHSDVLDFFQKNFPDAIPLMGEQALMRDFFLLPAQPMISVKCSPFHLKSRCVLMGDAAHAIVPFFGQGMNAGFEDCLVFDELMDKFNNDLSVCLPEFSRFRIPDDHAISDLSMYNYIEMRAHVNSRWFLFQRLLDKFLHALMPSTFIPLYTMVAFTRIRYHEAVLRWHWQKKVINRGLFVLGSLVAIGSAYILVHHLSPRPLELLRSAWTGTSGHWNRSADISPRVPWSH

Row | Cmax/dose [1] | AUC/dose [3] | Tmax [4] | half-life [5] | Tmax [6] | half-life [7] | AUC/dose [8] | Papp A→B at 1 h, 10 µM [9] | AUC/dose [10] | AUC(0-t) [11] | half-life at 5 µM [12] | Tmax [13] | Papp B→A at 1 h, 10 µM [14] | Cmax/dose [15] | half-life at 5 µM [16] | IC50 [17] | AUC(0-t) [18] | Cmax/dose [19] | AUC(0-t) [20] | hepatic extraction ratio at 1 µM [21] | Structure (SMILES) | further results
1 | 18 µM | 140000 nM·kg·h/mg | 30 min | 312 min | 120 min | 414 min | 110000 nM·kg·h/mg | 10 ×10⁻⁶ cm/s | 180000 nM·kg·h/mg | 110 µM·h | > 1440 min | 30 min | 33 ×10⁻⁶ cm/s | 11 µM | > 1440 min | 0.022 µM | 7.9 µM·h | 16 µM | 8.4 µM·h | < 0.5 | COc1ccc(S(=O)(=O)Nc2nc(-c3cccc([N+](=O)[O-])c3)cs2)cc1OC | Papp B→A at 1 h, 10 µM ([2]; MDCK): 13 ×10⁻⁶ cm/s
2 | 0.15 µM | 130 nM·kg·h/mg | 30 min | 42 min | 30 min | 54 min | 160 nM·kg·h/mg | 0.72 ×10⁻⁶ cm/s | 190 nM·kg·h/mg | 1.1 µM·h | > 1440 min | 30 min | 43 ×10⁻⁶ cm/s | 0.19 µM | > 1440 min | 7.1 µM | 9.6 µM·h | 0.14 µM | 4.8 µM·h | 0.83 | COc1ccc(S(=O)(=O)Nc2nc(-c3cccc([N+](=O)[O-])c3)c(CN3CCCCC3)s2)cc1OC | Papp ([2]; mdck-ii, 1 h, 10 µM): 0.53 ×10⁻⁶ cm/s
